{"source": "ChEMBL document CHEMBL1156462", "about": "“Seco-pregnane steroids target the subgenomic RNA of alphavirus-like RNA viruses” (Proc Natl Acad Sci U S A, 2007)", "key": {"Tobacco mosaic virus [1]": {"test_system": "Tobacco mosaic virus", "assay": "Inhibition of TMV U1 replication in tobacco BY2 protoplast by local lesion assay using Chenopodium quinoa leaves", "type": "functional, organism-based", "in_short": "(§1)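 TMV premixed with compound at a range of concentrations used to inoculate tobacco BY-2 protoplasts; virus multiplication then assayed by counting local lesions on the local lesion host Chenopodium quinoa.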"}, "Sindbis virus [2]": {"test_system": "Sindbis virus", "assay": "Antiviral activity against Sindbis virus in BHK21 cells assessed as inhibition of virus-induced cytopathogenicity", "type": "functional, organism-based", "conditions": "BHK-21"}, "Tobacco mosaic virus [3]": {"test_system": "Tobacco mosaic virus", "assay": "Decrease in TMV U1 coat protein level in TMV infected tobacco BY2 protoplast at 50 nM by Western blot analysis", "type": "functional, organism-based", "in_short": "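BY-2 protoplasts (5 ml, 1.5 × 10⁶/ml) infected with TMV pretreated with compound; total protein extracted and coat protein detected by Western blot.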"}, "Tobacco mosaic virus [4]": {"test_system": "Tobacco mosaic virus", "assay": "Inhibition of TMV U1 multiplication in tobacco BY2 protoplast at 50 nM assessed as inhibition of local lesions on Chenopodium quinoa leaves by local lesion assay after 3 days postinfection", "type": "functional", "conditions": "U1, 72 h", "in_short": "as §1"}, "[5]": {"test_system": "Human immunodeficiency virus", "assay": "Antiviral activity against HIV in human H9 cells assessed as inhibition of virus-induced cytopathogenicity", "type": "functional, organism-based", "conditions": "Human immunodeficiency virus 1, H9", "in_short": "(§2)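 Cells seeded at 2 × 10⁵ per well 24 h before use (BHK-21 for GETV, H9 for HIV, CIK for Reovirus, 983A for adenovirus, Veto for measles virus). Infected at a dose giving 100% cytopathic effect at 3 dpi; virus premixed with compound at final 100, 50, 10, 3, 2, 1.5, 1, 0 nM. Infected and uninfected untreated controls on each plate.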"}, "Tobacco mosaic virus [6]": {"test_system": "Tobacco mosaic virus", "assay": "Inhibition of TMV U1 multiplication in tobacco BY2 protoplast at 10 nM assessed as local lesion size on Chenopodium quinoa leaves by local lesion assay", "type": "functional"}, "Hepatitis C virus": {"test_system": "Hepatitis C virus", "assay": "Antiviral activity against HCV in human H9 cells assessed as inhibition of virus-induced cytopathogenicity", "type": "functional, organism-based, Hepacivirus hominis"}, "Tobacco mosaic virus [7]": {"test_system": "Tobacco mosaic virus", "assay": "Reduction of coat protein sgRNA level in TMV U1 infected tobacco BY2 protoplast at 50 nM administered after 4 hrs postinfection", "type": "functional, organism-based", "in_short": "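BY-2 protoplasts infected with TMV supplemented with compound up to 50 nM; total RNA extracted by TRIzol 4 h after infection, and CP sgRNA, I₂ sgRNA and genomic RNA detected by Northern blot with CP gene probe, 28S rRNA as loading control.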"}, "Sindbis virus [8]": {"test_system": "Sindbis virus", "assay": "Antiviral activity against Sindbis virus XJ160 in BHK21 cells assessed as reduction of virus-induced cytopathic effect after 24 hrs", "type": "functional, organism-based", "conditions": "BHK-21", "in_short": "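SINV XJ-160 (2 × 10⁵ pfu/ml, thrice plaque-purified) treated with compound for 15 min, adsorbed 1 h to BHK-21 cells at MOI 0.01 in quadruplicate; washed, fresh DMEM with 5% FBS added, cells kept at 37°C, 5% CO₂. Cytopathic morphology scored by light microscopy at 24 hpi.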"}, "Sindbis virus [9]": {"test_system": "Sindbis virus", "assay": "Decrease in 26S sgRNA level in Sindbis virus XJ160 infected BHK21 cells after 24 hrs postinfection", "type": "functional, organism-based", "conditions": "BHK-21"}, "Tobacco mosaic virus [10]": {"test_system": "Tobacco mosaic virus", "assay": "Inhibition of TMV U1 multiplication in tobacco BY2 protoplast at 20 nM assessed as local lesion size on Chenopodium quinoa leaves by local lesion assay", "type": "functional"}, "Tobacco mosaic virus [11]": {"test_system": "Tobacco mosaic virus", "assay": "Reduction of coat protein level in TMV U1 infected tobacco BY2 protoplast by ELISA", "type": "functional, organism-based", "in_short": "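BY-2 protoplasts inoculated with TMV pretreated with a range of compound concentrations; coat protein measured by ELISA, three repeats per concentration, mean ± SD.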"}, "Tobacco mosaic virus [12]": {"test_system": "Tobacco mosaic virus", "assay": "Inhibition of TMV U1 multiplication in tobacco BY2 protoplast at 10 nM assessed as inhibition of local lesions on Chenopodium quinoa leaves by local lesion assay after 3 days postinfection", "type": "functional", "conditions": "U1, 72 h", "in_short": "as §1"}, "Tobacco mosaic virus [13]": {"test_system": "Tobacco mosaic virus", "assay": "Inhibition of TMV U1 replication in tobacco BY2 protoplast at 50 nM by local lesion assay using Chenopodium quinoa leaves", "type": "functional, organism-based", "in_short": "as §1"}, "Tobacco mosaic virus [14]": {"test_system": "Tobacco mosaic virus", "assay": "Inhibition of TMV U1 multiplication in tobacco BY2 protoplast at 40 nM assessed as local lesion size on Chenopodium quinoa leaves by local lesion assay", "type": "functional"}, "[15]": {"assay": "Selectivity index, ratio of CC50 for BHK21 cells to EC50 for Getah virus", "type": "toxicity, cell-based, BHK-21", "conditions": "hamster, read-out: Ratio CC50/EC50", "in_short": "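Getah virus was tested on BHK-21 cells seeded at 2 × 10⁵ per well 24 h before use, infected at a dose giving 100% CPE at 3 dpi. Compound was premixed with virus at final 100–0 nM. EC50 was taken as 50% inhibition of cytopathogenicity. Index = 50% cytotoxicity concentration/EC50.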"}, "Sindbis virus [16]": {"test_system": "Sindbis virus", "assay": "Decrease in 26S sgRNA level in Sindbis virus XJ160 infected BHK21 cells after 3 hrs postinfection", "type": "functional, organism-based", "conditions": "BHK-21", "in_short": "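BHK-21 cells infected with SINV XJ-160 premixed with compound at MOI 10 in quadruplicate. Viral RNAs quantified at 3 hpi by Northern blot, with β-actin RNA as loading comparison.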"}, "Sindbis virus [17]": {"test_system": "Sindbis virus", "assay": "Decrease in Sindbis virus XJ160 accumulation in BHK21 cells […] by ELISA", "type": "functional, organism-based", "conditions": "XJ160, BHK-21", "in_short": "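BHK-21 cells inoculated with SINV XJ-160 premixed with compound (MOI 0.01, 15-min pretreatment, 1-h adsorption). Virus accumulation measured by ELISA as blank-subtracted OD₄₅₀, averaged over nine repeats per concentration.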"}, "Sindbis virus [18]": {"test_system": "Sindbis virus", "assay": "Reduction of Sindbis virus infection-induced mortality rate in newborn BALB/c mouse assessed as mouse survival at 100 mg/kg administered 4 hrs before viral infection", "type": "functional, organism-based", "set-up": "dose 100 mg/kg", "in_short": "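Newborn BALB/c mice (2–3 days old, ≈2 g), 11 per group, given 20 μl compound at 100 mg/kg BW 1 or 4 h before intracerebral inoculation with 20 μl medium containing 100 × LD₅₀ SINV. Survivors counted at 3, 4, 5, 6 and 7 days after inoculation.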"}, "Getah virus": {"test_system": "Getah virus", "assay": "Antiviral activity against Getah virus in BHK21 cells assessed as inhibition of virus-induced cytopathogenicity", "type": "functional, organism-based", "conditions": "BHK-21", "in_short": "as §2"}, "Sindbis virus [19]": {"test_system": "Sindbis virus", "assay": "Reduction of Sindbis virus infection-induced mortality rate in newborn BALB/c mouse assessed as long term survivors at 50 mg/kg", "type": "functional", "in_short": "(§3)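 Newborn BALB/c mice, 2–3 days old, ≈2 g, were inoculated intracerebrally with 20 μl medium holding 100 × LD50 SINV. Compound (20 μl, 5, 50 or 100 mg/kg BW) was mixed into the inoculum. There were 11 mice per group, counted at 3–7 days. Virus-alone and compound-alone controls were included.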"}, "Sindbis virus [20]": {"test_system": "Sindbis virus", "assay": "Reduction of mortality rate in Sindbis virus-infected newborn BALB/c mouse assessed as long term survivors at 5 mg/kg", "type": "functional", "in_short": "as §3"}, "[21]": {"assay": "Growth inhibition of hamster BHK21 cells at 100 nM after 48 hrs", "type": "cell-based, Mesocricetus auratus", "conditions": "bhk-21, 48 h, 0.1 µM", "in_short": "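BHK-21 cells mock-infected and incubated with 100 nM compound for 48 h; cell morphology and growth examined by light microscopy.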"}, "[22]": {"test_system": "Eastern equine encephalitis virus", "assay": "Antiviral activity against Eastern equine encephalitis virus in BHK21 cells assessed as inhibition of virus-induced cytopathogenicity", "type": "functional, organism-based", "conditions": "BHK-21"}, "Sindbis virus [23]": {"test_system": "Sindbis virus", "assay": "Reduction of Sindbis virus infection-induced mortality rate in newborn BALB/c mouse assessed as survivors at 100 mg/kg administered 4 hrs before infection after 7 days", "type": "functional", "in_short": "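Newborn BALB/c mice, 2–3 days old, ≈2 g, received 20 μl compound at 100 mg/kg BW 1 or 4 h before intracerebral inoculation with 20 μl containing 100 × LD50 SINV. There were 11 mice per group, with survivors counted at 3, 4, 5, 6 and 7 days.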"}}, "note": "The source made the active and inactive calls. No cut-off for these calls is given here.", "data": [{"smiles": "CO[C@@H]1C[C@H](O[C@H]2CC[C@@]3(C)C(=CC[C@H]4C(=O)OC5CO[C@]6(C)OC=C(CC[C@@H]43)[C@H]56)C2)O[C@H](C)[C@H]1O[C@H]1C[C@H](O)[C@H](O[C@@H]2C[C@@H](OC)[C@H](O[C@@H]3O[C@H](CO)[C@@H](O[C@@H]4O[C@H](CO)[C@@H](O)[C@H](O)[C@H]4O)[C@H](O)[C@H]3O)[C@@H](C)O2)[C@@H](C)O1", "note": "(stereo not given in full) [PANICULATUMOSIDE C]", "values": [{"measurement": "IC50", "setting": "Tobacco mosaic virus [1]", "result": 25, "unit": "nM"}, {"measurement": "EC50", "setting": "Sindbis virus [2]", "result": 1.5, "unit": "nM"}, {"measurement": "Activity", "setting": "Tobacco mosaic virus [3]", "result": "Active"}, {"measurement": "inhibition at 0.05 µM", "setting": "Tobacco mosaic virus [4]", "result": 100, "unit": "%"}, {"measurement": "EC50", "setting": "[5]", "result": "> 25000", "unit": "nM"}, {"measurement": "Activity", "setting": "Tobacco mosaic virus [6]", "result": 2.4, "unit": "mm"}, {"measurement": "EC50", "setting": "Hepatitis C virus", "result": "> 25000", "unit": "nM"}, {"measurement": "Activity", "setting": "Tobacco mosaic virus [7]", "result": "Active"}, {"measurement": "Activity", "setting": "Sindbis virus [8]", "result": "Dose-dependent effect"}, {"measurement": "Activity", "setting": "Sindbis virus [9]", "result": "Active"}, {"measurement": "Activity", "setting": "Tobacco mosaic virus [10]", "result": 1.6, "unit": "mm"}, {"measurement": "Activity", "setting": "Tobacco mosaic virus [11]", "result": "Dose-dependent effect"}, {"measurement": "inhibition at 0.01 µM", "setting": "Tobacco mosaic virus [12]", "result": 19, "unit": "%"}, {"measurement": "Activity", "setting": "Tobacco mosaic virus [13]", "result": "Active"}, {"measurement": "Activity", "setting": "Tobacco mosaic virus [14]", "result": 1, "unit": "mm"}, {"measurement": "selectivity ratio", "setting": "[15]", "result": 16500}, {"measurement": "Activity", "setting": "Sindbis virus [16]", "result": "Dose-dependent effect"}, {"measurement": "EC50", "setting": "Sindbis virus [17]", "result": 1.5, "unit": "nM"}, {"measurement": "Activity", "setting": "Sindbis virus [18]", "result": "Toxic"}, {"measurement": "EC50", "setting": "Getah virus", "result": 1, "unit": "nM"}, {"measurement": "Activity", "setting": "Sindbis virus [19]", "result": 54, "unit": "%"}, {"measurement": "Activity", "setting": "Sindbis virus [20]", "result": 18, "unit": "%"}, {"measurement": "Activity", "setting": "[21]", "result": "Non-toxic"}, {"measurement": "EC50", "setting": "[22]", "result": 2, "unit": "nM"}, {"measurement": "Activity", "setting": "Sindbis virus [23]", "result": 30, "unit": "%"}]}]}
